# From ChEMBL document CHEMBL4145448, “Broad activity of diphenyleneiodonium analogues against Mycobacterium tuberculosis, malaria parasites and bacterial pathogens” (Eur J Med Chem, 2018)
# Experiments:
# [1] = Selectivity index, ratio of CC50 for human HepG2 cells in presence of 1% FBS to MIC for Pseudomonas aeruginosa isolate 19147nm; format: toxicity; conditions: read-out: Selectivity Index
# Outline: (§1)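 Selectivity index is CC50 (1% FBS) divided by MIC. […] They then got compound at 300 to 0.14 µM (3-fold steps) for 24 h at 37 °C, 5% CO2. Resazurin (10 µM, 2 h) was read at ex/em 560/590 in duplicate wells. For MIC, CLSI broth microdilution was run in CaMHB with ~10^6 cfu/mL inoculum and 0–128 µM compound.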
# Klebsiella pneumoniae [2] = assay: Antibacterial activity against Klebsiella pneumoniae isolate 224-11-C after 18 hrs by broth microdilution method; format: functional
# Outline: (§2)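 Broth microdilution per CLSI in cation-adjusted Mueller-Hinton broth. 100 µL inoculum (~10^6 cfu/mL in CaMHB) mixed with 100 µL CaMHB containing compound, 0 to 128 µM. Incubated 18 h at 37 °C. MIC taken as the lowest concentration with no visible growth. Polymyxin B served as positive control. Isolates were stored at -80 °C in tryptone soy broth with 20% glycerol.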
# Klebsiella pneumoniae [3] = assay: Antibacterial activity against Klebsiella pneumoniae isolate 1 after 18 hrs by broth microdilution method; format: functional; conditions: isolate 1, 18 h; outline: as §2
# [4] = Selectivity index, ratio of CC50 for human HepG2 cells in presence of 1% FBS to MIC for Acinetobacter baumannii ATCC 19606; format: toxicity; conditions: read-out: Selectivity Index
# Staphylococcus aureus [5] = assay: Antibacterial activity against methicillin-resistant Staphylococcus aureus ATCC 43300 after 18 hrs by broth microdilution method; format: functional; conditions: ATCC 43300, 18 h; outline: as §2
# [6] = Selectivity index, ratio of CC50 for human HepG2 cells in presence of 1% FBS to MIC for Klebsiella pneumoniae isolate 224-11-C; format: toxicity; conditions: read-out: Selectivity Index
# Staphylococcus aureus [7] = assay: Antibacterial activity against vancomycin-resistant Staphylococcus aureus ATCC 700699 after 18 hrs by broth microdilution method; format: functional; conditions: ATCC 700699, 18 h; outline: as §2
# [8] = Selectivity index, ratio of CC50 for human HepG2 cells in presence of 1% FBS to MIC for Klebsiella pneumoniae isolate 248-33-D; format: toxicity; conditions: read-out: Selectivity Index
# [9] = Selectivity index, ratio of CC50 for human HepG2 cells in presence of 1% FBS to MIC for Escherichia coli N2381; format: toxicity; conditions: read-out: Selectivity Index
# [10] = Selectivity index, ratio of CC50 for human HepG2 cells in presence of 1% FBS to MIC for Mycobacterium tuberculosis H37Rv ATCC 25618; format: toxicity; conditions: read-out: Selectivity Index
# Acinetobacter baumannii [11] = assay: Antibacterial activity against Acinetobacter baumannii ATCC 19606 after 18 hrs by broth microdilution method; format: functional; conditions: ATCC 19606 = CIP 70.34 = JCM 6841, 18 h; outline: as §2
# [12] = Cytotoxicity against human HepG2 cells after 24 hrs in presence of 1% FBS by resazurin dye based assay; format: cell-based
# Outline: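 HepG2 cells seeded at 4000/well in DMEM with 1% FBS and allowed to attach for 24 h at 37 °C, 5% CO2. Compounds added from 300 to 0.14 µM in 3-fold steps and incubated 24 h. 10 µM resazurin added for 2 h, fluorescence read at ex/em 560/590. Percent viability computed relative to untreated and negative controls, duplicate wells.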
# [13] = Selectivity index, ratio of CC50 for human HepG2 cells in presence of 1% FBS to MIC for vancomycin-intermediate Staphylococcus aureus ATCC 700698; format: toxicity; conditions: read-out: Selectivity Index; outline: as §1
# Acinetobacter baumannii [14] = assay: Antibacterial activity against Acinetobacter baumannii ATCC 17978 col10 after 18 hrs by broth microdilution method; format: functional; conditions: ATCC 17978 col10, 18 h; outline: as §2
# [15] = Selectivity index, ratio of CC50 for human HepG2 cells in presence of 1% FBS to MIC for Acinetobacter baumannii ATCC 17978; format: toxicity; conditions: read-out: Selectivity Index
# [16] = Selectivity index, ratio of CC50 for human HepG2 cells in presence of 1% FBS to MIC for Acinetobacter baumannii ATCC 19606 col10; format: toxicity; conditions: read-out: Selectivity Index
# [17] = Selectivity index, ratio of CC50 for human HepG2 cells in presence of 1% FBS to MIC for Acinetobacter baumannii ATCC 17978 col10; format: toxicity; conditions: read-out: Selectivity Index
# [18] = test system: Mycobacterium tuberculosis; assay: Antimycobacterial activity against Mycobacterium tuberculosis H37Rv ATCC 25618 after 7 days by resazurin dye based assay; format: functional; conditions: H37Rv ATCC 25618, 168 h
# Outline: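 H37Rv grown at 37 °C in 7H9 with 10% ADC, 0.5% glycerol and 0.02% tyloxapol. Compounds serially diluted in water, 0 to 10 µM, in triplicate. Culture adjusted to OD600 0.001 and incubated 7 days at 37 °C. Resazurin (0.05% w/v) added for 4-24 h and fluorescence read at 590 nm. MIC is the lowest concentration giving complete growth inhibition versus untreated. Rifampicin served as control.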
# Klebsiella pneumoniae [19] = assay: Antibacterial activity against Klebsiella pneumoniae isolate M320445 after 18 hrs by broth microdilution method; format: functional; conditions: isolate M320445, 18 h; outline: as §2
# Pseudomonas aeruginosa [20] = assay: Antibacterial activity against Pseudomonas aeruginosa isolate 912 after 18 hrs by broth microdilution method; format: functional; conditions: isolate 912, 18 h; outline: as §2
# Pseudomonas aeruginosa [21] = assay: Antibacterial activity against Pseudomonas aeruginosa isolate M146201 after 18 hrs by broth microdilution method; format: functional; conditions: isolate M146201, 18 h; outline: as §2
# Acinetobacter baumannii [22] = assay: Antibacterial activity against Acinetobacter baumannii isolate 07AC-336 after 18 hrs by broth microdilution method; format: functional; conditions: isolate 07AC-336, 18 h; outline: as §2
# Acinetobacter baumannii [23] = assay: Antibacterial activity against Acinetobacter baumannii ATCC 19606 col10 after 18 hrs by broth microdilution method; format: functional; conditions: ATCC 19606 = CIP 70.34 = JCM 6841 col10, 18 h; outline: as §2
# [24] = Selectivity index, ratio of CC50 for human HepG2 cells in presence of 1% FBS to MIC for Pseudomonas aeruginosa isolate 912; format: toxicity; conditions: read-out: Selectivity Index; outline: as §1
# Staphylococcus aureus [25] = assay: Antibacterial activity against vancomycin-intermediate Staphylococcus aureus ATCC 700698 after 18 hrs by broth microdilution method; format: functional; conditions: ATCC 700698, 18 h; outline: as §2
# [26] = Selectivity index, ratio of CC50 for human HepG2 cells in presence of 1% FBS to MIC for vancomycin-resistant Staphylococcus aureus ATCC 700699; format: toxicity; conditions: read-out: Selectivity Index; outline: as §1
# [27] = Selectivity index, ratio of CC50 for human HepG2 cells in presence of 1% FBS to MIC for vancomycin-resistant Enterococcus faecium ATCC 700221; format: toxicity; conditions: read-out: Selectivity Index; outline: as §1
# Klebsiella pneumoniae [28] = assay: Antibacterial activity against Klebsiella pneumoniae isolate 248-33-D after 18 hrs by broth microdilution method; format: functional; outline: as §2
# [29] = Selectivity index, ratio of CC50 for human HepG2 cells in presence of 1% FBS to MIC for methicillin-resistant Staphylococcus aureus ATCC 43300; format: toxicity; conditions: read-out: Selectivity Index; outline: as §1
# [30] = Selectivity index, ratio of CC50 for human HepG2 cells in presence of 1% FBS to MIC for Escherichia coli N4149; format: toxicity; conditions: read-out: Selectivity Index
# [31] = Selectivity index, ratio of CC50 for human HepG2 cells in presence of 1% FBS to MIC for Pseudomonas aeruginosa QLD PSA 1; format: toxicity; conditions: read-out: Selectivity Index; outline: as §1
# [32] = Selectivity index, ratio of CC50 for human HepG2 cells in presence of 1% FBS to MIC for Klebsiella pneumoniae isolate 1; format: toxicity; conditions: read-out: Selectivity Index
SMILES,selectivity ratio [1],MIC (Klebsiella pneumoniae [2]) [µM],MIC (Klebsiella pneumoniae [3]) [µM],selectivity ratio [4],MIC (Staphylococcus aureus [5]) [µM],selectivity ratio [6],MIC (Staphylococcus aureus [7]) [µM],selectivity ratio [8],selectivity ratio [9],selectivity ratio [10],MIC (Acinetobacter baumannii [11]) [µM],CC50 at 24 h [12] [µM],selectivity ratio [13],MIC (Acinetobacter baumannii [14]) [µM],selectivity ratio [15],selectivity ratio [16],selectivity ratio [17],MIC [18] [µM],MIC (Klebsiella pneumoniae [19]) [µM],MIC (Pseudomonas aeruginosa [20]) [µM],further results
COc1ccc2c(c1)[I+]c1ccccc1-2,0.81,> 70,> 70,0.39,4.4,> 0.11,8.7,> 0.11,0.21,24,18,6.8,0.78,2.2,0.39,3.1,3.1,0.28,70,> 70,MIC (Pseudomonas aeruginosa [21]): 70 µM; MIC (Acinetobacter baumannii [22]): > 70 µM; MIC (Acinetobacter baumannii [23]): 2.2 µM; selectivity ratio [24]: > 0.11; MIC (Staphylococcus aureus [25]): 8.7 µM; selectivity ratio [26]: 0.78; selectivity ratio [27]: 1.6; MIC (Klebsiella pneumoniae [28]): > 70 µM; selectivity ratio [29]: 1.6; selectivity ratio [30]: > 0.11; selectivity ratio [31]: 0.11; selectivity ratio [32]: > 0.11
c1ccc2c(c1)[I+]c1c-2ccc2ccccc12,0.34,34,34,0.17,2.1,0.02,4.2,0.02,0.09,2.4,4.2,0.72,0.17,0.52,0.69,0.69,1.4,0.52,17,2.1,MIC (Pseudomonas aeruginosa [21]): 8.4 µM; MIC (Acinetobacter baumannii [22]): 8.4 µM; MIC (Acinetobacter baumannii [23]): 1.1 µM; selectivity ratio [24]: 0.34; MIC (Staphylococcus aureus [25]): 4.2 µM; selectivity ratio [26]: 0.17; selectivity ratio [27]: 0.69; MIC (Klebsiella pneumoniae [28]): 34 µM; selectivity ratio [29]: 0.34; selectivity ratio [30]: 0.02; selectivity ratio [31]: 0.17; selectivity ratio [32]: 0.02
Fc1ccc2c(c1)[I+]c1ccccc1-2,11,72,72,2.6,2.2,0.08,8.9,0.16,0.08,20,4.5,5.9,0.66,0.56,5.3,2.6,11,0.29,36,1.1,MIC (Pseudomonas aeruginosa [21]): 2.2 µM; MIC (Acinetobacter baumannii [22]): 8.9 µM; MIC (Acinetobacter baumannii [23]): 2.2 µM; selectivity ratio [24]: 5.3; MIC (Staphylococcus aureus [25]): 8.9 µM; selectivity ratio [26]: 0.66; selectivity ratio [27]: 2.6; MIC (Klebsiella pneumoniae [28]): 36 µM; selectivity ratio [29]: 2.6; selectivity ratio [30]: 0.08; selectivity ratio [31]: 0.66; selectivity ratio [32]: 0.08
Clc1ccc2c(c1)[I+]c1ccccc1-2,2,17,17,0.51,2.2,0.06,2.2,0.06,0.13,3.9,2.2,1.1,0.51,< 0.27,2,1,< 4.1,0.28,8.7,1.1,MIC (Pseudomonas aeruginosa [21]): 2.2 µM; MIC (Acinetobacter baumannii [22]): 2.2 µM; MIC (Acinetobacter baumannii [23]): 1.1 µM; selectivity ratio [24]: 1; MIC (Staphylococcus aureus [25]): 2.2 µM; selectivity ratio [26]: 0.51; selectivity ratio [27]: 1; MIC (Klebsiella pneumoniae [28]): 17 µM; selectivity ratio [29]: 0.51; selectivity ratio [30]: 0.13; selectivity ratio [31]: 0.51; selectivity ratio [32]: 0.06
